Data as given in publication PMC3517184 (Bioorganic & medicinal chemistry, 2012).

What was measured:
[1] = test system: cell viability; assay: WST-1 cell viability / toxicity assay; assay type: cell-based; conditions: up to 10.0 μM
Procedure, shortened: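 Cells are seeded at 2×10^4 per well and cultured 24 h at 37°C, then moved to serum-free medium with vehicle or test compound at various concentrations for 24 h. Premixed WST-1 reagent is added, and after 30 min at 37°C absorbance is read at 490 nm.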

[2] = test system: LPS-induced activation of NF-κB; assay: NF-κB dual luciferase reporter assay in BV-2 microglial cells; assay type: cell-based
Procedure, shortened: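 NF-κB dual-luciferase reporter BV-2 microglia are kept in DMEM with 10% FBS, penicillin, streptomycin and puromycin (3 μg/mL). After 24 h seeding, medium is switched to Opti-MEM with 0.5% FBS. Test compound is added, then LPS at 200 ng/mL for 24 h. Dual-Glo luminescence is read, and the firefly/Renilla ratio is taken as NF-κB activity.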

[3] = biological target: TLR1/TLR2 (Mus musculus, UniProt Q9EPQ1+Q9QUN7); assay: TLR specificity test, NO production induced by Pam3CSK4 in RAW 264.7 cells; assay type: cell-based, murine; conditions: 0.6 μM
Sequence of TLR1/TLR2 (Q9EPQ1 26-795): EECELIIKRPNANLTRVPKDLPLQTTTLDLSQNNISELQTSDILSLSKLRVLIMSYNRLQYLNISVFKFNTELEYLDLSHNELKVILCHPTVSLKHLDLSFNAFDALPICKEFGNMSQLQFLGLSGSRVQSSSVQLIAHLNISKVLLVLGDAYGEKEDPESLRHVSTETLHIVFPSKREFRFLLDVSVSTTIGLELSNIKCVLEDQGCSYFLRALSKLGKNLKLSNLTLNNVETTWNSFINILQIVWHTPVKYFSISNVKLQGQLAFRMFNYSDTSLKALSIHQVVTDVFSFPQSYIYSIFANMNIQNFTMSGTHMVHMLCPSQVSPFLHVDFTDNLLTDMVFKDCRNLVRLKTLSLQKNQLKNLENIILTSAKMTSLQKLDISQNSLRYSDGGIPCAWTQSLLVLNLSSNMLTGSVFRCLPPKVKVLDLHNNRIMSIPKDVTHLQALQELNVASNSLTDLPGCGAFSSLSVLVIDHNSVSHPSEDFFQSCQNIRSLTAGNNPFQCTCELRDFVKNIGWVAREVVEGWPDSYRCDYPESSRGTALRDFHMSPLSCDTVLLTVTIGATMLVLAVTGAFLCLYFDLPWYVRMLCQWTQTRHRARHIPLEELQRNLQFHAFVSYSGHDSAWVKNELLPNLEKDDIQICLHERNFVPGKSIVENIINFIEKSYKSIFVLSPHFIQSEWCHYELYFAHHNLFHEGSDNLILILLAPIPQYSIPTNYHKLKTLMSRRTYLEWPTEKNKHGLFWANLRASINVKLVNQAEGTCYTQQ
Sequence of TLR1/TLR2 (Q9QUN7 25-784): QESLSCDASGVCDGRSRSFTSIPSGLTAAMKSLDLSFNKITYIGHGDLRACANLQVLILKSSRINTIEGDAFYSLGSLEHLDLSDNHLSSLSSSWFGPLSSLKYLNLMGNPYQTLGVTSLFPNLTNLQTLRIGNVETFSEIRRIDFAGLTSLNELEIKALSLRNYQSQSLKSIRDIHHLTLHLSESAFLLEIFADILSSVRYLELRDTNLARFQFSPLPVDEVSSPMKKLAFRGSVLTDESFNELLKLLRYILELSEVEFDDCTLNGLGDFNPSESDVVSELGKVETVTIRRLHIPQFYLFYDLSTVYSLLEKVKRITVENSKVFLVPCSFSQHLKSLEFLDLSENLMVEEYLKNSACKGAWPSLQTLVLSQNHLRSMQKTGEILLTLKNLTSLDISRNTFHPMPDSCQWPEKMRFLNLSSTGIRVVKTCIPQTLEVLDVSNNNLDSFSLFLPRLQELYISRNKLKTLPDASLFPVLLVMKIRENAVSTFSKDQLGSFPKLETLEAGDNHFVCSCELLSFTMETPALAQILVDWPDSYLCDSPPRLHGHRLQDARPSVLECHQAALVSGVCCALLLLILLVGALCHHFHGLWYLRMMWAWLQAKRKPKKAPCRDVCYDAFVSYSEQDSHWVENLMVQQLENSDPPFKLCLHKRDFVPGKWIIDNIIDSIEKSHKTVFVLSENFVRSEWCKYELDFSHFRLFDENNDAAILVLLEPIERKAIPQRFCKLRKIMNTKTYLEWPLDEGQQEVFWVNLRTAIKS

[4] = biological target: T1, TLR3 (Mus musculus, UniProt Q99MB1); assay: TLR specificity test, NO production induced by poly; assay type: cell-based, murine; conditions: 0.6 μM, RAW 264.7 cells, poly(I:C)
T1 sequence (Q99MB1 26-905): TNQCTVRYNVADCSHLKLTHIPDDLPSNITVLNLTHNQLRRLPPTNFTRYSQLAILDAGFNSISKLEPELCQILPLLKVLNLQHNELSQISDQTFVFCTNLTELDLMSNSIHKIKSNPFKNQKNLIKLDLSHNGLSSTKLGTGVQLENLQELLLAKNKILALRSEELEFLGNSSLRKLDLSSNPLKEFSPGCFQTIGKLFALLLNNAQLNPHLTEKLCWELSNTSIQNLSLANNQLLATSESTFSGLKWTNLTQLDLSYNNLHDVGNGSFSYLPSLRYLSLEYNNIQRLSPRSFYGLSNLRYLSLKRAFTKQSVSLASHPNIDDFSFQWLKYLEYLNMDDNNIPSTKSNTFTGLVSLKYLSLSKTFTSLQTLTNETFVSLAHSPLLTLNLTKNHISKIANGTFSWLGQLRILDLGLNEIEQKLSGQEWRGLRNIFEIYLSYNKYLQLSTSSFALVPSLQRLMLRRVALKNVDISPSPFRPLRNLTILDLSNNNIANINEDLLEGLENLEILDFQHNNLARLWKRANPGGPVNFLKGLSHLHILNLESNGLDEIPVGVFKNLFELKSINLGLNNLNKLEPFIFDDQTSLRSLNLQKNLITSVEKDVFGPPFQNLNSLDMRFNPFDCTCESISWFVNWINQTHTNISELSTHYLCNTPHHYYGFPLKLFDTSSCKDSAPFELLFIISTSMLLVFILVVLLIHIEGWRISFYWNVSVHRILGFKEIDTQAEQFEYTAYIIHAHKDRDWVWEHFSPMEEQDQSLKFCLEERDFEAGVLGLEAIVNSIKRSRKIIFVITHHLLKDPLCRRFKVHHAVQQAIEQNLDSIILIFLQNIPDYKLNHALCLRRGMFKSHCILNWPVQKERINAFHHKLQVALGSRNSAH

[5] = test system: TLR7/8; assay: TLR specificity test, NO production induced by R848 in RAW 264.7 cells; assay type: cell-based, murine; conditions: 0.6 μM
[6] = biological target: TLR2/TLR6 heterodimer (Mus musculus, UniProt Q9EPW9+Q9QUN7); assay: TLR specificity test, NO production induced by FSL-1 in RAW 264.7 cells; assay type: cell-based, murine; conditions: 0.6 μM
Sequence of TLR2/TLR6 heterodimer (Q9QUN7 25-784): as the sequence (Q9QUN7 25-784) above
Sequence of TLR2/TLR6 heterodimer (Q9EPW9 28-795): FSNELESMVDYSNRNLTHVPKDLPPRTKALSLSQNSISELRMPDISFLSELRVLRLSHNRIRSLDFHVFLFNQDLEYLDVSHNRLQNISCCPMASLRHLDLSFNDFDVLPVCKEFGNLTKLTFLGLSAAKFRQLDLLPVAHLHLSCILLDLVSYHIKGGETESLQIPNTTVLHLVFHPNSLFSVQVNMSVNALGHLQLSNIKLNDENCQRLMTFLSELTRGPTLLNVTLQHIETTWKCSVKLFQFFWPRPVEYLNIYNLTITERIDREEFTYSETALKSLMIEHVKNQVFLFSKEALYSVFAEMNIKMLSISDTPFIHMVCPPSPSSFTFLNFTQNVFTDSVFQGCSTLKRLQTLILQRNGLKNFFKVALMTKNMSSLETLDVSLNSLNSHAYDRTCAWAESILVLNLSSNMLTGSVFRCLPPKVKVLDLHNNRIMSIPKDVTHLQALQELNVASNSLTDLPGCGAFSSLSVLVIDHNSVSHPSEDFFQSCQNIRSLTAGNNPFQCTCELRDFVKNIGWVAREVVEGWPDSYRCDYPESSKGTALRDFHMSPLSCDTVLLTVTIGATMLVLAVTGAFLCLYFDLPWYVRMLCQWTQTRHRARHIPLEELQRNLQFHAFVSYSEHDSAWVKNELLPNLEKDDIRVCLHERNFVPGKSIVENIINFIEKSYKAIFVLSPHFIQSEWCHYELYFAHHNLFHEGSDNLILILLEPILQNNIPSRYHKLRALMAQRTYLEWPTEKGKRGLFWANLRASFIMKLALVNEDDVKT

[7] = test system: LPS-induced NO production in RAW 264.7 macrophage cells; assay: Inhibition of LPS-induced NO production in RAW 264.7 macrophage cells; assay type: cell-based, murine
[8] = test system: LPS-induced IL-1β production; assay: LPS-induced IL-1β production in RAW 264.7 cells; assay type: cell-based, murine; conditions: ELISA
Procedure, shortened: (§1)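 RAW 264.7 macrophages are grown in RPMI 1640 with 10% FBS, penicillin and streptomycin at 37°C and 5% CO2. Cells are pretreated with or without LPS, then given test compound (10 mM DMSO stock). After 24 h, supernatants are clarified and cells are lysed, with both stored at −80°C. ELISA measures TNF-α in medium and IL-1β in lysate, with IL-1β normalized to total protein.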

[9] = test system: LPS-induced TNF-α production; assay: LPS-induced TNF-α production in RAW 264.7 cells; assay type: cell-based, murine; conditions: ELISA
Procedure, shortened: as §1

COC(=O)C(=Cc1ccccc1[N+](=O)[O-])C(=O)OC [Compound 1, Dimethyl 2-(2-nitrobenzylidene)malonate]
cytotoxicity (WST-1 toxicity assay) [1]: did not show significant toxicity
IC50 ([2]; Mus musculus, BV-2, 24 h, read-out: IC50, inhibition of LPS-induced NF-κB reporter activity): 5.92 ± 0.14 µM
inhibition of TLR1/TLR2 signaling (NO production) [3]: negligible inhibition
inhibition of TLR3 signaling (NO production) [4]: negligible inhibition
inhibition of TLR7/8 signaling (NO production) [5]: negligible inhibition
effect on signal via TLR2/TLR6 heterodimer (NO production) [6]: reduced the signal

COC(=O)C(=Cc1ccccc1)C(=O)OC [Compound 2, Dimethyl 2-benzylidenemalonate]
decrease of activity relative to 1 (NO production) ([7]; absence of any substituent on the benzene ring): greater than 2 fold

COC(=O)C(Cc1ccccc1[N+](=O)[O-])C(=O)OC [Compound 22, Dimethyl 2-(2-nitrobenzyl) malonate]
inhibition of LPS-induced NO production ([7]; RAW 264.7 cells, at the tested concentrations (Figure 1A)): negligible inhibition
effect on LPS-induced NF-κB activation ([2]; BV-2 cells, concentrations up to 10 μM): did not alter
effect on IL-1β production [8]: did not affect
effect on TNF-α production [9]: did not affect
